Laboratory results published in ChEMBL document CHEMBL2086304, “Synthesis and in vitro antimycobacterial and isocitrate lyase inhibition properties of novel 2-methoxy-2'-hydroxybenzanilides, their thioxo analogues and benzoxazoles” (Eur J Med Chem, 2012).
In brackets after ≈: the same amount, converted by molar mass.

Experiments:
Mycobacterium kansasii [1] = assay: Antimycobacterial activity against Mycobacterium kansasii 6509/96 clinical isolate after 21 days by micromethod; type: functional; details: 6509/96, 504 h
In short: (§1)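 Inocula: M. tuberculosis My 331/88 at 10^-3 dilution, M. avium My 330/88 at 10^-5, M. kansasii My 235/80 and clinical isolate 6509/96 at 10^-4. Compounds added in DMSO at 1000 down to 0.5 (twofold series). Read at 14 and 21 days, plus 7 days for M. kansasii. MIC taken as lowest concentration inhibiting growth.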

Mycobacterium avium [2] = assay: Antimycobacterial activity against isoniazid resistance Mycobacterium avium 330/88 after 21 days by micromethod; type: functional; details: 330/88, 504 h; in short: as §1
[3] = tested on: Mycobacterium tuberculosis; assay: Antimycobacterial activity against Mycobacterium tuberculosis 331/88 after 21 days by micromethod; type: functional; details: 331/88, 504 h; in short: as §1
[4] = tested on: Mycobacterium tuberculosis; assay: Antimycobacterial activity against Mycobacterium tuberculosis 331/88 after 14 days by micromethod; type: functional; details: 331/88, 336 h; in short: as §1
Mycobacterium kansasii [5] = assay: Antimycobacterial activity against isoniazid resistance Mycobacterium kansasii 225/80 after 21 days by micromethod; type: functional; details: 225/80, 504 h
Mycobacterium kansasii [6] = assay: Antimycobacterial activity against isoniazid resistance Mycobacterium kansasii 225/80 after 14 days by micromethod; type: functional; details: 225/80, 336 h
Mycobacterium kansasii [7] = assay: Antimycobacterial activity against Mycobacterium kansasii 6509/96 clinical isolate after 14 days by micromethod; type: functional; details: 6509/96, 336 h; in short: as §1
Mycobacterium avium [8] = assay: Antimycobacterial activity against isoniazid resistance Mycobacterium avium 330/88 after 14 days by micromethod; type: functional; details: 330/88, 336 h; in short: as §1
Mycobacterium kansasii [9] = assay: Antimycobacterial activity against isoniazid resistance Mycobacterium kansasii 225/80 after 7 days by micromethod; type: functional; details: 225/80, 168 h
Mycobacterium kansasii [10] = assay: Antimycobacterial activity against Mycobacterium kansasii 6509/96 clinical isolate after 7 days by micromethod; type: functional; details: 6509/96, 168 h; in short: as §1
[11] = biological target: T1, Isocitrate lyase (Mycobacterium tuberculosis) (UniProt P9WKK7); assay: Inhibition of Mycobacterium tuberculosis H37Rv isocitrate lyase expressed in Escherichia coli HB101 at 10 umol/L
T1 sequence (whole entry): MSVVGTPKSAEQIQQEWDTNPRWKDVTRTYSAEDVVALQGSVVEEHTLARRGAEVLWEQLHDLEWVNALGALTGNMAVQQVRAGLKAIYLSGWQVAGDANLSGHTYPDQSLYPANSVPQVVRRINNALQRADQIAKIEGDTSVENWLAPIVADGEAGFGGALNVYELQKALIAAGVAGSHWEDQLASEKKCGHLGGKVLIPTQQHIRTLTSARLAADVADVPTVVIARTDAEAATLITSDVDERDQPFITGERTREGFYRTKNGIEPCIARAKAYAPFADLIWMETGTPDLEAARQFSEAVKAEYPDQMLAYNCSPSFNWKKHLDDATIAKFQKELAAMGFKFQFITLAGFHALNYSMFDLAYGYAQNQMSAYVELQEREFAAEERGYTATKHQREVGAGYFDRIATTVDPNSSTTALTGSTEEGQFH
In short: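 Isocitrate lyase assayed per Dixon–Kornberg in 96-well format. Buffer: 50 mmol/L KH2PO4, 4 mmol/L MgCl2, 4 mmol/L phenylhydrazine, 12 mmol/L cysteine, pH 7.0. Glyoxylate phenylhydrazone read at 324 nm. Compounds added in DMSO, with DMSO-alone inhibition subtracted.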

| Structure (SMILES) | MIC (Mycobacterium kansasii [1]) [µM] | MIC (Mycobacterium avium [2]) [µM] | MIC [3] [µM] | MIC [4] [µM] | MIC (Mycobacterium kansasii [5]) [µM] | MIC (Mycobacterium kansasii [6]) [µM] | MIC (Mycobacterium kansasii [7]) [µM] | MIC (Mycobacterium avium [8]) [µM] | MIC (Mycobacterium kansasii [9]) [µM] | MIC (Mycobacterium kansasii [10]) [µM] | inhibition [11] [%] |
| --- | --- | --- | --- | --- | --- | --- | --- | --- | --- | --- | --- |
| NNC(=O)c1ccncc1 [ISONIAZID] | 4 (≈ 0.549 µg/mL) | > 250 | 0.5 (≈ 0.0686 µg/mL) | 0.5 (≈ 0.0686 µg/mL) | > 250 | > 250 | 4 (≈ 0.549 µg/mL) | > 250 | > 250 | 4 (≈ 0.549 µg/mL) | – |
| COc1ccc(Cl)cc1-c1nc2cc(Cl)c(Cl)cc2o1 | 125 (≈ 41.1 µg/mL) | 125 (≈ 41.1 µg/mL) | 125 (≈ 41.1 µg/mL) | 125 (≈ 41.1 µg/mL) | 125 (≈ 41.1 µg/mL) | 125 (≈ 41.1 µg/mL) | 125 (≈ 41.1 µg/mL) | 125 (≈ 41.1 µg/mL) | 125 (≈ 41.1 µg/mL) | 125 (≈ 41.1 µg/mL) | 4 |
| COc1ccc(Cl)cc1-c1nc2cc(Cl)ccc2o1 | 250 (≈ 73.5 µg/mL) | 250 (≈ 73.5 µg/mL) | 125 (≈ 36.8 µg/mL) | 125 (≈ 36.8 µg/mL) | 250 (≈ 73.5 µg/mL) | 250 (≈ 73.5 µg/mL) | 250 (≈ 73.5 µg/mL) | 250 (≈ 73.5 µg/mL) | 250 (≈ 73.5 µg/mL) | 250 (≈ 73.5 µg/mL) | 0 |
| COc1ccc(Cl)cc1-c1nc2ccc(C(F)(F)F)cc2o1 | 62.5 (≈ 20.5 µg/mL) | 250 (≈ 81.9 µg/mL) | 62.5 (≈ 20.5 µg/mL) | 62.5 (≈ 20.5 µg/mL) | 250 (≈ 81.9 µg/mL) | 250 (≈ 81.9 µg/mL) | 62.5 (≈ 20.5 µg/mL) | 250 (≈ 81.9 µg/mL) | 250 (≈ 81.9 µg/mL) | 62.5 (≈ 20.5 µg/mL) | 0 |
| COc1cc(Cl)ccc1C(=O)Nc1ccc(Cl)cc1OC(=O)c1ccc(Cl)cc1OC | 62.5 (≈ 30 µg/mL) | 62.5 (≈ 30 µg/mL) | 8 (≈ 3.85 µg/mL) | 4 (≈ 1.92 µg/mL) | 125 (≈ 60.1 µg/mL) | 32 (≈ 15.4 µg/mL) | 16 (≈ 7.69 µg/mL) | 62.5 (≈ 30 µg/mL) | 16 (≈ 7.69 µg/mL) | 8 (≈ 3.85 µg/mL) | 0 |
| COc1cc(Cl)ccc1-c1nc2ccc(Br)cc2o1 | 125 (≈ 42.3 µg/mL) | 125 (≈ 42.3 µg/mL) | 125 (≈ 42.3 µg/mL) | 125 (≈ 42.3 µg/mL) | 125 (≈ 42.3 µg/mL) | 125 (≈ 42.3 µg/mL) | 125 (≈ 42.3 µg/mL) | 125 (≈ 42.3 µg/mL) | 125 (≈ 42.3 µg/mL) | 125 (≈ 42.3 µg/mL) | 0 |
| COc1cc(Cl)ccc1-c1nc2ccc(Cl)cc2o1 | 62.5 (≈ 18.4 µg/mL) | 62.5 (≈ 18.4 µg/mL) | 125 (≈ 36.8 µg/mL) | 125 (≈ 36.8 µg/mL) | 62.5 (≈ 18.4 µg/mL) | 62.5 (≈ 18.4 µg/mL) | 62.5 (≈ 18.4 µg/mL) | 62.5 (≈ 18.4 µg/mL) | 62.5 (≈ 18.4 µg/mL) | 62.5 (≈ 18.4 µg/mL) | 0 |
| COc1cc(Cl)ccc1-c1nc2cc(Br)ccc2o1 | 250 (≈ 84.6 µg/mL) | 250 (≈ 84.6 µg/mL) | 250 (≈ 84.6 µg/mL) | 250 (≈ 84.6 µg/mL) | 250 (≈ 84.6 µg/mL) | 250 (≈ 84.6 µg/mL) | 250 (≈ 84.6 µg/mL) | 250 (≈ 84.6 µg/mL) | 250 (≈ 84.6 µg/mL) | 250 (≈ 84.6 µg/mL) | 0 |
| COc1ccc(Cl)cc1C(=O)Nc1cc(Cl)c(Cl)cc1OC(=O)c1cc(Cl)ccc1OC | 8 (≈ 4.12 µg/mL) | 62.5 (≈ 32.2 µg/mL) | 8 (≈ 4.12 µg/mL) | 8 (≈ 4.12 µg/mL) | 8 (≈ 4.12 µg/mL) | 8 (≈ 4.12 µg/mL) | 8 (≈ 4.12 µg/mL) | 62.5 (≈ 32.2 µg/mL) | 4 (≈ 2.06 µg/mL) | 4 (≈ 2.06 µg/mL) | 3 |
| COc1cc(Cl)ccc1-c1nc2ccc(C(F)(F)F)cc2o1 | 250 (≈ 81.9 µg/mL) | 125 (≈ 41 µg/mL) | 250 (≈ 81.9 µg/mL) | 250 (≈ 81.9 µg/mL) | 250 (≈ 81.9 µg/mL) | 250 (≈ 81.9 µg/mL) | 250 (≈ 81.9 µg/mL) | 125 (≈ 41 µg/mL) | – | 250 (≈ 81.9 µg/mL) | 0 |
| COc1cc(Cl)ccc1-c1nc2cc(Cl)c(Cl)cc2o1 | 250 (≈ 82.1 µg/mL) | 500 (≈ 164 µg/mL) | 250 (≈ 82.1 µg/mL) | 250 (≈ 82.1 µg/mL) | 250 (≈ 82.1 µg/mL) | 250 (≈ 82.1 µg/mL) | 250 (≈ 82.1 µg/mL) | 250 (≈ 82.1 µg/mL) | 250 (≈ 82.1 µg/mL) | 250 (≈ 82.1 µg/mL) | 0 |
| COc1ccc(Cl)cc1-c1nc2ccc(Br)cc2o1 | 125 (≈ 42.3 µg/mL) | 125 (≈ 42.3 µg/mL) | 125 (≈ 42.3 µg/mL) | 125 (≈ 42.3 µg/mL) | 125 (≈ 42.3 µg/mL) | 125 (≈ 42.3 µg/mL) | 125 (≈ 42.3 µg/mL) | 125 (≈ 42.3 µg/mL) | 125 (≈ 42.3 µg/mL) | 125 (≈ 42.3 µg/mL) | 0 |
| O=C(O)CC[N+](=O)[O-] | – | – | – | – | – | – | – | – | – | – | 25 |
| COc1ccc(Cl)cc1-c1nc2cc(Br)ccc2o1 | 250 (≈ 84.6 µg/mL) | 250 (≈ 84.6 µg/mL) | 250 (≈ 84.6 µg/mL) | 250 (≈ 84.6 µg/mL) | 250 (≈ 84.6 µg/mL) | 250 (≈ 84.6 µg/mL) | 250 (≈ 84.6 µg/mL) | 250 (≈ 84.6 µg/mL) | 250 (≈ 84.6 µg/mL) | 250 (≈ 84.6 µg/mL) | 0 |
| COc1cc(Cl)ccc1C(=O)Nc1ccc(C(F)(F)F)cc1OC(=O)c1ccc(Cl)cc1OC | 250 (≈ 129 µg/mL) | 62.5 (≈ 32.1 µg/mL) | 250 (≈ 129 µg/mL) | 250 (≈ 129 µg/mL) | 250 (≈ 129 µg/mL) | 250 (≈ 129 µg/mL) | 250 (≈ 129 µg/mL) | 62.5 (≈ 32.1 µg/mL) | – | 250 (≈ 129 µg/mL) | 8 |
| COc1ccc(Cl)cc1C(=O)Nc1cc(Cl)ccc1O | 16 (≈ 4.99 µg/mL) | 125 (≈ 39 µg/mL) | 32 (≈ 9.99 µg/mL) | 16 (≈ 4.99 µg/mL) | 16 (≈ 4.99 µg/mL) | 16 (≈ 4.99 µg/mL) | 16 (≈ 4.99 µg/mL) | 125 (≈ 39 µg/mL) | 4 (≈ 1.25 µg/mL) | 8 (≈ 2.5 µg/mL) | 0 |
| COc1ccc(Cl)cc1C(=O)Nc1ccc(C(F)(F)F)cc1OC(=O)c1cc(Cl)ccc1OC | 8 (≈ 4.11 µg/mL) | 62.5 (≈ 32.1 µg/mL) | 250 (≈ 129 µg/mL) | 250 (≈ 129 µg/mL) | 16 (≈ 8.23 µg/mL) | 8 (≈ 4.11 µg/mL) | 8 (≈ 4.11 µg/mL) | 62.5 (≈ 32.1 µg/mL) | – | 8 (≈ 4.11 µg/mL) | 9 |
